# SF-1 act = SF-1 (human) activation; Q13285; CHO-K1 Gal4-SF-1 LBD luciferase reporter; % increase over DMSO SF-1-specific signal; activation, % at 10 µM; 1.9% of 65,000 active;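 active = activation above the mean activation of all tested compounds plus 3 SD, cut at about 50% in these data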
# Target sequence (Q13285 whole entry, looked up, the tested form may be a part): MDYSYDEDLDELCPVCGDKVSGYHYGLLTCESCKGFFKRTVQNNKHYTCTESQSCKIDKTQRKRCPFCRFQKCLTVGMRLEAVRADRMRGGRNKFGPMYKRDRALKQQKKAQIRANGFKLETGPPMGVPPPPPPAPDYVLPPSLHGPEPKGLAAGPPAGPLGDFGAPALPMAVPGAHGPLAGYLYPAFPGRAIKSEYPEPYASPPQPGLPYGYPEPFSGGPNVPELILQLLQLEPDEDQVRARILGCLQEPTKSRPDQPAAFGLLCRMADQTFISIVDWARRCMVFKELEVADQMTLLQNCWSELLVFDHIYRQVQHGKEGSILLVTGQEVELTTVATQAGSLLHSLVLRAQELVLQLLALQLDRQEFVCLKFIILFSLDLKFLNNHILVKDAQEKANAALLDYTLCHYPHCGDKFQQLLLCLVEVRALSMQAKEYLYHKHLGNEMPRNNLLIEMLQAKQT
#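 Assay system – CHO-K1 cells with Gal4–hSF-1 LBD chimera plus Gal4-driven luciferase · Quantity – 4,000 cells per well · Times – compound added 1 h post-seeding, 20 h exposure at 37 °C, 5% CO2 · Measured by – luciferase light emission · Benchmarks – DMSO and mock-transfected background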
# HePTP inhibitor = human HePTP phosphatase inhibition; inhibition, % at 20 µM; recombinant HePTP phosphatase activity, OD absorbance; P35236; AID 521; 0.64% of 110,000 active; in the data active = inhibition above about 50%;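 also: plate controls were vehicle for no effect and reference inhibitor for full effect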
# AP ELISA ortho = orthogonal test for alternative complement pathway inhibitors; Human serum alternative complement pathway, LPS-coated ELISA, C3 deposition; tested in compound mixtures; inhibition, % at 5 µM; 0.08% of 62,000 active;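 active = inhibition above 30% in each of the two pooled mixtures holding the compound, so the lower value exceeds 30%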;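 also: 0% = serum in Mg-EGTA without compound and 100% = EDTA serum blank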
#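 Test system: human serum alternative complement pathway, C3 deposition on LPS-coated wells; also added: Plate-bound LPS; doses: 5 µM per compound in ten-compound mixtures; schedule: 1 h at 37 °C; detection: Anti-C3 ELISA, OD 450 nm; evaluation: percent inhibition of C3 deposition onto LPS; repeats: two pool placements per compound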
# RORA act = RORA (human) activation. P35398. CHO-K1 Gal4-RORA LBD luciferase reporter, luminescence; percent increase over mock-subtracted basal signal. activation, % at 10 µM. 1.5% of 65,000 active. AID 560;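 active = activation above the mean of all tested compounds plus 3 SD, cut at about 49% in these data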;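 also: 0% = DMSO-treated RORA cells and 100% = added signal equal to DMSO minus mock-transfected cells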
# MMP13 inh = MMP13 (human) collagenase inhibition. P45452. MMP-13 fTHP FRET cleavage, Mca fluorescence. inhibition, % at 4 µM. 0.07% of 65,000 active;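 active = inhibition above the mean of compound-free control plate wells plus 3 SD, cut at about 14% in these data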;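 also: 0% = DMSO wells and 100% = wells with reference MMP-13 inhibitor after basal subtraction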
# E coli RNAP = inhibitors of Escherichia coli RNA polymerase. E. coli RNA polymerase, fluorescence transcription assay. inhibition, %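 (tested at 10 µM)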. 0.2% of 62,000 active. AID 559; in the data active = inhibition above about 20%;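 also: 0% = enzyme without compound and 100% = no enzyme blank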
# The depositor's hits bear a star; i = inactive; x = not tested or not shown. A selection: hits, their analogues and other compounds. The true share with any hit is near 2.4%.
SMILES,SF-1 act,HePTP inhibitor,AP ELISA ortho,RORA act,MMP13 inh,E coli RNAP
COC(=O)CN(c1cccc(Cl)c1)S(=O)(=O)c1ccc(C)cc1,x,9,x,x,x,x
CCCCc1ccc(-c2nc(-c3ccncc3)no2)cc1,48,0,8,59*,-4,6
O=C(Nc1nccs1)c1ccc(COc2ccc(F)cc2)o1,64*,4,17,8,1,1
COc1cc2cc(=O)n(Cc3ccccc3)c(C)c2cc1OC,x,4,x,x,x,x
Cc1ccccc1OCC(=O)N1CCCc2ccccc21,x,-5,x,x,x,x
O=C(NCc1cccs1)c1noc2c1CCCC2,4,6,9,55*,0,2
COC(=O)COc1ccc(/C=C2\C(=O)NC(=S)N(c3ccc(C(C)C)cc3)C2=O)cc1OC,x,5,x,x,x,x
OC(COc1ccc2ccccc2c1Cl)CN1CCOCC1 (configuration not stated),54*,3,-2,49,3,6
CN(C)C(=O)CSc1nnc(CCN)o1,3,7,16,-14,0,-2
O=C(CSc1ncn[nH]1)Nc1cccc(C(=O)O)c1,x,-9,x,x,x,x
COC(=O)c1ccc(C2CC(=O)NC3=C2C(=O)CCC3)cc1 (configuration not stated),-2,6,14,-29,-2,8
COc1ccc(C2C(C(C)=O)=C(C)N=c3s/c(=C\c4ccco4)c(=O)n32)c(OC)c1 (configuration not stated),-11,6,23,-19,6,x
COC(=O)C(C)n1cnc2c(cnn2-c2ccc(Cl)cc2)c1=O (configuration not stated),53*,10,8,47,-2,8
O=C(Nc1nc2ccccc2s1)C1CCCO1 (configuration not stated),59*,-4,-18,43,3,0
COCCNc1ncnc2c1cnn2-c1ccc(Cl)cc1,68*,4,x,54*,-18,8
O=C(Nc1ccc2oc(-c3ccccc3)nc2c1)c1ccc(-c2ccc([N+](=O)[O-])cc2)o1,x,101*,x,x,x,x
COc1ccc(CNc2ccc3c(c2)nc(C)n3C)cc1,79*,10,12,38,-4,5
CN1C(=O)/C(=N/OC(=O)c2ccc(Br)cc2)c2ccccc21,x,2,x,x,x,x
CC1(C)C/C(=N\N)c2cc(=O)[nH]nc2C1,x,9,x,x,x,x
CCCCCCC(=O)c1c(C)[nH]c(C(=O)OCC)c1C,53*,10,10,9,1,10
CCOc1cc(Br)cc(/C=C2/SC(=S)N(c3ccccc3)C2=O)c1O,x,-17,x,x,x,x
O=C1C(Cl)=C(Nc2ccccc2)C(=O)N1c1cccc(Cl)c1,x,6,x,x,x,x
O=C(N/N=C/C(Br)=C/c1ccccc1)c1cc(-c2ccco2)[nH]n1,x,102*,x,x,x,x
CCN(CC)c1ccc(N2C(=O)c3ccccc3C2=O)cc1,47,8,11,43,-2,x
COc1ccc2c(c1OC)C(=O)N(c1nccs1)C2,75*,6,12,19,-11,7
SMILES,SF-1 act,HePTP inhibitor,AP ELISA ortho,RORA act,MMP13 inh,E coli RNAP
Cc1csc(NC(=O)CCn2c(=O)sc3ccccc32)n1,3,-7,12,3,2,-9
O=C(NCc1ccccc1F)C1CCN(C(=O)NCc2ccccc2)CC1,-3,2,33*,-8,0,-3
Cc1cc(C(=O)CN2C(=O)c3ccccc3C2=O)c(C)n1C1CC1,56*,7,6,14,0,5
COC(=O)c1ccc(NC(=O)Cn2nc(C)c3ccccc3c2=O)cc1,x,69*,x,x,x,x
CCOC(=O)CCn1nc(-c2ccc(Cl)cc2)cc1N,70*,2,1,41,-8,5
O=C(Nc1ccc(Cl)c(Cl)c1)Nc1cccc(Cl)c1Cl,x,2,x,x,x,x
COc1ccc2nc(Nc3nc(C)c(C(C)=O)s3)sc2c1,80*,-7,7,15,-24,5
O=C(COc1ccccc1Cl)Nc1nccs1,x,-9,x,x,x,x
CN(C)c1cccc(C(=O)NC2CCCCCC2)c1,75*,9,12,26,0,5
Cc1ccc(Cl)c(OCCCCN2CCOCC2)c1,x,8,x,x,x,x
CCc1ccc2oc(-c3cccc(NC(=O)c4cccnc4)c3)nc2c1,32,2,17,58*,6,7
COc1ccc(NC(=O)c2ccc3c(c2)OCO3)cc1Cl,53*,7,-8,-1,-11,4
O=c1c(-c2ccc(F)cc2)coc2c3c(ccc12)OCCO3,63*,8,7,14,-2,6
COc1cc(C(=O)N(C)Cc2ccccc2)c([N+](=O)[O-])cc1OC,x,-9,x,x,x,x
O=C(NCc1ccccc1)NC1CCCCC1,28,2,-3,38,-6,9
O=C1NC(c2ccc(Br)cc2)=N/C1=C/c1ccccc1F,x,1,x,x,x,x
O=C(Nc1cccc(NC(=O)c2cccc(Cl)c2)c1)c1ccc([N+](=O)[O-])cc1,x,-2,x,x,x,x
CCOC(=O)c1oc2ccc(CNCCO)c(Cl)c2c1C,66*,10,16,19,-4,8
CC(=O)c1cccc(NC(=O)c2cc(C(C)C)on2)c1,74*,-6,-1,55*,6,-6
CCOc1ccc(C(=O)Nc2ccc([N+](=O)[O-])cc2OC)cc1Br,x,-6,x,x,x,x
COc1ccc(CNc2ccc(-c3ccc(OC)cc3)nn2)cc1,80*,6,2,40,-2,12
CC(C)c1ccc(/C=C/C(=O)Nc2ccc(C(N)=O)cc2)cc1,x,104*,x,x,x,x
C=CCn1c(-c2ccc(N)cc2)nc2ccccc21,57*,1,24,38,-147,-3
COc1c(Cl)ccc(Cl)c1C(=O)Nc1ccc(C)cc1,x,104*,x,x,x,x
CN1CCN(c2ccc(NC(=O)c3ccc4c(c3)OCO4)cc2)CC1,61*,7,14,27,0,6
SMILES,SF-1 act,HePTP inhibitor,AP ELISA ortho,RORA act,MMP13 inh,E coli RNAP
O=C(Nc1ccc2nc3c4ccccc4c4ccccc4c3nc2c1)N1CCOCC1,x,-2,x,x,x,x
CCOC(=O)Cn1nc(-c2ccc(Cl)cc2)cc1N,1,10,-2,16,9,19
COc1cccc(C2/C(=C(/O)c3ccccc3)C(=O)C(=O)N2c2nc3ccccc3s2)c1 (configuration not stated),x,-7,x,x,x,x
COc1ccccc1OCc1csc(NC(=O)c2ccco2)n1,67*,0,0,21,-2,10
CCN(CC)c1ccc(N2C(=O)/C(=C/c3ccc(C(=O)O)cc3)SC2=S)cc1,x,104*,x,x,x,x
Cc1cc(C)cc(-n2nnc(C(=O)NCc3ccccc3)c2N)c1,32,3,17,5,1,-2
